As usually defined, the pKi is the negative decadic logarithm of the Ki, by convention in mol/L.

Experimental findings from ChEMBL document CHEMBL3860034, “Development of Potent and Selective S. aureus Sortase A Inhibitors Based on Peptide Macrocycles” (ACS Med Chem Lett, 2016) are described below.

This experiment concerns the target T1, Sortase A (Staphylococcus aureus, UniProt Q9S446).
T1 sequence (Q9S446 whole entry): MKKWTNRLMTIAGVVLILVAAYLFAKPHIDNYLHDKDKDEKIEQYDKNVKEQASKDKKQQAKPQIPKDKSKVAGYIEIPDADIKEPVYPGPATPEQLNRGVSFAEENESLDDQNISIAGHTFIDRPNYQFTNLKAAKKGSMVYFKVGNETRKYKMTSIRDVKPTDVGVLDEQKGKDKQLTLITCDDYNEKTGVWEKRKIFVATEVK
As to the kind of experiment: Inhibition of Staphylococcus aureus His6-biotinylated SrtA expressed in Escherichia coli XL1-blue using Dabcyl-LPETG-Edans as substrate assessed as residual activity by fluorescence assay. In short, it runs like this: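 (His)6-SrtA26−206 from E. coli XL1-blue, purified by Ni affinity and gel filtration. Enzyme at 2.5 μM incubated with varied peptide concentrations (up to 300 μM). Residual activity measured with 20 μM Dabcyl-LPETG-Edans and 200 μM triglycine in 50 mM Tris-Cl pH 7.4, 150 mM NaCl, 5 mM CaCl2, 0.1% BSA, 37 °C. Fluorescence read at ex 350/em 480 nm. Ki from Supporting Information equations; at least three measurements.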

SMILES strings stand for the structures. pKi: −log10 of the molar value. *1 amine or outer side, *2 acyl side, *3 side chain or, on linkers, in order; H or OH if unused. Where a SMILES comes first, the peptide text is derived from it. Bridges are numbered along the chain shown (N, C = ends). TBMB = c1c(C[*:1])cc(C[*:3])cc1C[*:2]; mXylylene = c1cc(C[*:1])cc(C[*:2])c1

As to `CC[C@H](C)[C@@H]1NC(=O)[C@H](CO)NC(=O)[C@@H](NC(=O)[C@H](C)N)CSCc2cc3cc(c2)CSC[C@H](NC(=O)[C@@H]2CCCN2C(=O)[C@@H]2CCCN2C(=O)[C@H](CC(C)C)NC1=O)C(=O)N[C@@H](CC(N)=O)C(=O)N1CCC[C@H]1C(=O)N1CCC[C@H]1C(=O)N[C@@H](CCC(N)=O)C(=O)N[C@H](C(=O)NCC(N)=O)CSC3`, the pKi is 4.95. The value for `CC(C)C[C@@H]1NC(=O)[C@H](CCC(N)=O)NC(=O)[C@H](CCCNC(=N)N)NC(=O)[C@H](NC(=O)[C@H](C)N)CSCc2cc3cc(c2)CSC[C@H](C(=O)NCC(N)=O)NC(=O)[C@H](C(C)C)NC(=O)[C@H](Cc2ccc(O)cc2)NC(=O)[C@H](CCC(=O)O)NC(=O)[C@H](C)NC(=O)[C@H](CSC3)NC(=O)[C@@H]2CCCN2C(=O)[C@@H]2CCCN2C1=O` was 4.34; that for `CC[C@H](C)[C@@H]1NC(=O)[C@H](CO)NC(=O)[C@@H](NC(=O)[C@H](C)N)CSCc2cc3cc(c2)CSC[C@H](NC(=O)[C@@H]2CCCN2C(=O)[C@@H]2CCCN2C(=O)[C@H](CC(C)C)NC1=O)C(=O)N[C@H](CC(N)=O)C(=O)N1CCC[C@H]1C(=O)N1CCC[C@H]1C(=O)N[C@@H](CCC(N)=O)C(=O)N[C@H](C(=O)NCC(N)=O)CSC3` was 4.95; that for `CC[C@H](C)[C@@H]1NC(=O)[C@H](C)NC(=O)[C@@H](NC(=O)[C@H](C)N)CSCc2cc3cc(c2)CSC[C@H](NC(=O)[C@@H]2CCCN2C(=O)[C@@H]2CCCN2C(=O)[C@H](CC(C)C)NC1=O)C(=O)N[C@@H](CCC(N)=O)C(=O)N1CCC[C@H]1C(=O)N[C@@H](CCCNC(=N)N)C(=O)N[C@H](C(=O)NCC(N)=O)CSC3` was 4.67. The value for `CC[C@H](C)[C@@H]1NC(=O)[C@H](C)NC(=O)[C@@H](NC(=O)[C@H](C)N)CSCc2cc3cc(c2)CSC[C@H](C(=O)NCC(N)=O)NC(=O)[C@H](CCCNC(=N)N)NC(=O)[C@@H]2CCCN2C(=O)[C@H](CCC(N)=O)NC(=O)[C@H](CSC3)NC(=O)[C@@H]2CCCN2C(=O)[C@@H]2CCCN2C(=O)[C@H](CC(C)C)NC1=O` was 4.67; that for `CC(C)C[C@@H]1NC(=O)[C@H](CCC(N)=O)NC(=O)[C@H](CCCNC(=N)N)NC(=O)[C@@H](NC(=O)[C@H](C)N)CSCc2cc3cc(c2)CSC[C@H](NC(=O)[C@@H]2CCCN2C(=O)[C@@H]2CCCN2C1=O)C(=O)N[C@@H](C)C(=O)N[C@@H](CCC(=O)O)C(=O)N[C@@H](Cc1ccc(O)cc1)C(=O)N[C@@H](C(C)C)C(=O)N[C@H](C(=O)NCC(N)=O)CSC3` was 4.34; that for `CC(C)C[C@@H]1NC(=O)[C@@H](NC(=O)[C@H](C)N)CSCc2cc3cc(c2)CSC[C@H](NC(=O)[C@@H]2CCCN2C(=O)[C@@H]2CCCN2C(=O)[C@H](CC(C)C)NC(=O)[C@H](CCC(N)=O)NC1=O)C(=O)N[C@@H](CO)C(=O)N[C@@H](CO)C(=O)N1CCC[C@H]1C(=O)N[C@H](C(=O)NCC(N)=O)CSC3` (H-ACLQLPPCSSPCG-NH2; linker 2-8-12 via TBMB) was 4.94. The value for `CC[C@H](C)[C@@H]1NC(=O)[C@H](CO)NC(=O)[C@H](CO)NC(=O)[C@@H]2CSCc3cc(cc(c3)CSC[C@@H](C(=O)NCC(N)=O)NC(=O)[C@@H]3CCCN3C(=O)[C@@H]3CCCN3C(=O)[C@H](CC(C)C)NC1=O)CSC[C@H](NC(=O)[C@H](C)N)C(=O)N[C@@H](CCSC)C(=O)N[C@@H](Cc1ccc(O)cc1)C(=O)N[C@@H](CCC(N)=O)C(=O)N[C@@H](C)C(=O)N[C@@H](C)C(=O)N[C@@H](CC(C)C)C(=O)N2` (H-ACMYQAALCSSILPPCG-NH2; linker 2-9-16 via TBMB) was 5.03.

Turning to `CC(C)C[C@@H]1NC(=O)[C@@H]2CCCN2C(=O)[C@@H](NC(=O)[C@H](C)N)CSCc2cc3cc(c2)CSC[C@H](NC(=O)[C@@H]2CCCN2C(=O)[C@@H]2CCCN2C(=O)[C@H](CC(C)C)NC1=O)C(=O)N[C@@H](C)C(=O)N[C@@H](CC(=O)O)C(=O)N[C@@H](CC(=O)O)C(=O)N[C@H](C(=O)NCC(N)=O)CSC3` (H-ACPLLPPCADDCG-NH2; linker 2-8-12 via TBMB), the negative-log Ki (pKi) was 5.52.

Turning to `CC(C)C[C@@H]1NC(=O)[C@@H]2CCCN2C(=O)[C@@H](NC(=O)[C@H](C)N)CSCc2cc3cc(c2)CSC[C@H](NC(=O)[C@@H]2CCCN2C(=O)[C@@H]2CCCN2C(=O)[C@H](CC(C)C)NC1=O)C(=O)N[C@@H](Cc1cnc[nH]1)C(=O)N[C@@H](CC(C)C)C(=O)N1CCC[C@H]1C(=O)N[C@@H](CCC(N)=O)C(=O)N[C@H](C(=O)NCC(N)=O)CSC3` (H-ACPLLPPCHLPQCG-NH2; linker 2-8-13 via TBMB), the pKi is 4.88 to 5.03. The result for `CC(C)C[C@@H]1NC(=O)[C@H](CO)NC(=O)[C@@H]2CSCc3cc(cc(c3)CSC[C@H](NC(=O)[C@H](C)N)C(=O)N3CCC[C@H]3C(=O)N[C@@H](CC(C)C)C(=O)N[C@@H](CC(C)C)C(=O)N3CCC[C@H]3C(=O)N3CCC[C@H]3C(=O)N2)CSC[C@@H](C(=O)NCC(=O)O)NC(=O)[C@H](CC(=O)O)NC1=O` (H-ACPLLPPCSLDCG-OH; linker 2-8-12 via TBMB) reads 5.82; that for `CC(C)C[C@@H]1NC(=O)[C@H](CCC(N)=O)NC(=O)[C@@H]2CCCN2C(=O)[C@@H](NC(=O)[C@H](C)N)CSCc2cccc(c2)CSC[C@@H](C(=O)NCC(N)=O)NC(=O)[C@@H]2CCCN2C(=O)[C@@H]2CCCN2C1=O` (H-ACPQLPPCG-NH2; linker 2-8 via mXylylene), 5.31. The result for `CC(C)C[C@@H]1NC(=O)[C@@H]2CSCc3cc(cc(c3)CSC[C@H](NC(=O)[C@H](C)N)C(=O)N3CCC[C@H]3C(=O)N[C@@H](CCC(N)=O)C(=O)N[C@@H](CC(C)C)C(=O)N3CCC[C@H]3C(=O)N3CCC[C@H]3C(=O)N2)CSC[C@@H](C(=O)NCC(N)=O)NC(=O)[C@@H]2CCCN2C(=O)[C@H](Cc2ccc(O)cc2)NC1=O` (H-ACPQLPPCLYPCG-NH2; linker 2-8-12 via TBMB) reads 5.13.

On to `CC(C)C[C@@H]1NC(=O)[C@H](CCC(N)=O)NC(=O)[C@@H]2CCCN2C(=O)[C@@H](NC(=O)[C@H](C)N)CSCc2cc3cc(c2)CSC[C@H](NC(=O)[C@@H]2CCCN2C(=O)[C@@H]2CCCN2C1=O)C(=O)N[C@@H](CCCNC(=N)N)C(=O)N[C@@H](C(C)C)C(=O)N[C@@H](CO)C(=O)N[C@H](C(=O)NCC(N)=O)CSC3` (H-ACPQLPPCRVSCG-NH2; linker 2-8-12 via TBMB), for which the pKi is 5.37. The result for `CC[C@H](C)[C@@H]1NC(=O)CNC(=O)[C@H](CCC(N)=O)NC(=O)[C@@H](NC(=O)[C@H](C)N)CSCc2cc3cc(c2)CSC[C@H](NC(=O)[C@@H]2CCCN2C(=O)[C@@H]2CCCN2C(=O)[C@H](CC(C)C)NC1=O)C(=O)NCC(=O)N[C@@H](CCCNC(=N)N)C(=O)NCC(=O)NCC(=O)NCC(=O)N[C@H](C(=O)NCC(N)=O)CSC3` (H-ACQGILPPCGRGGGCG-NH2; linker 2-9-15 via TBMB) reads 4.38; that for `CC[C@H](C)[C@@H]1NC(=O)CNC(=O)[C@H](CCC(N)=O)NC(=O)[C@@H](NC(=O)[C@H](C)N)CSCc2cc3cc(c2)CSC[C@H](NC(=O)[C@@H]2CCCN2C(=O)[C@@H]2CCCN2C(=O)[C@H](CC(C)C)NC1=O)C(=O)NCC(=O)N[C@@H](CCCNC(=N)N)C(=O)NCC(=O)NCC(=O)NCC(=O)NCC(=O)N[C@H](C(=O)NCC(N)=O)CSC3` (H-ACQGILPPCGRGGGGCG-NH2; linker 2-9-16 via TBMB), 4.38.
